According to ChEMBL document CHEMBL1641460, “Potent and selective thiophene urea-templated inhibitors of S6K” (Bioorg Med Chem Lett, 2011):
Values after ≈ are worked out from the molar mass of the structure shown. One block for each compound: values may come before it.

Key:
[1] = biological target: T1, CYP1A2 (Homo sapiens, UniProt P05177); assay: Inhibition of CYP1A2 at 3 uM by LC/MS/MS analysis; type: ADME
T1 sequence (P05177 whole entry): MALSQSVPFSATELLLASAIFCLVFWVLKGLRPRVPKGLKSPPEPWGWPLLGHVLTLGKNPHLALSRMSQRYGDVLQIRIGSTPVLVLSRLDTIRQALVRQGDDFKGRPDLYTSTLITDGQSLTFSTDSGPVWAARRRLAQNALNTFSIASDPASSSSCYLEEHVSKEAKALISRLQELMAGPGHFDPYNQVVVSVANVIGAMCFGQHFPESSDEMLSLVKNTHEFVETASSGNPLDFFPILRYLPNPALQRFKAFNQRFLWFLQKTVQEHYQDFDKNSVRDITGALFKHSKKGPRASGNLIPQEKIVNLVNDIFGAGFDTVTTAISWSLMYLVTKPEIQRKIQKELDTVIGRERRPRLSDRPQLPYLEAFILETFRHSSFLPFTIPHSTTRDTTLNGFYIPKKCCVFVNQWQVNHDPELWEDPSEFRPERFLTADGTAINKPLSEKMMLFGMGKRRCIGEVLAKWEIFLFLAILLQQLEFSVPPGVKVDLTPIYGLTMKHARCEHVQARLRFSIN

[2] = Half life in human hepatocytes at 1 uM by LC/MS/MS analysis; type: ADME, cell-based, Liver, Hepatocyte
Method in brief: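 Stability measured in intact human hepatocytes, with remaining parent compound quantified by LC/MS/MS. Result expressed as half-life (T1/2) in minutes.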

[3] = Half life in human liver microsomes at 1 uM by LC/MS/MS analysis; type: ADME, Microsome
Method in brief: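 Test compound incubated with human liver microsomes to measure Phase I metabolic stability. Remaining compound quantified by LC/MS/MS, and stability reported as half-life (T1/2) in minutes.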

[4] = biological target: CYP2C9 (Homo sapiens, UniProt P11712); assay: Inhibition of CYP2C9 at 3 uM by LC/MS/MS analysis; type: ADME
[5] = biological target: CYP2D6 (Homo sapiens, UniProt P10635); assay: Inhibition of CYP2D6 at 3 uM by LC/MS/MS analysis; type: ADME
[6] = Kinetic solubility of the compound in 50 mM phosphate buffer at pH 6.5; type: physicochemical
[7] = biological target: Voltage-gated inwardly rectifying potassium channel KCNH2 (Homo sapiens, UniProt Q12809); assay: Displacement of labeled dofetilide from human ERG
[8] = biological target: CYP3A4 (Homo sapiens, UniProt P08684); assay: Inhibition of CYP3A4 at 3 uM by LC/MS/MS analysis; type: ADME
[9] = biological target: T2, Ribosomal protein S6 kinase beta-1 (Homo sapiens, UniProt P23443); assay: Inhibition of S6K1
[10] = biological target: T2, Ribosomal protein S6 kinase beta-1; assay: Inhibition of S6K1 in ribosomal protein S6 by whole cell assay

Chain of CYP3A4 (P08684 whole entry): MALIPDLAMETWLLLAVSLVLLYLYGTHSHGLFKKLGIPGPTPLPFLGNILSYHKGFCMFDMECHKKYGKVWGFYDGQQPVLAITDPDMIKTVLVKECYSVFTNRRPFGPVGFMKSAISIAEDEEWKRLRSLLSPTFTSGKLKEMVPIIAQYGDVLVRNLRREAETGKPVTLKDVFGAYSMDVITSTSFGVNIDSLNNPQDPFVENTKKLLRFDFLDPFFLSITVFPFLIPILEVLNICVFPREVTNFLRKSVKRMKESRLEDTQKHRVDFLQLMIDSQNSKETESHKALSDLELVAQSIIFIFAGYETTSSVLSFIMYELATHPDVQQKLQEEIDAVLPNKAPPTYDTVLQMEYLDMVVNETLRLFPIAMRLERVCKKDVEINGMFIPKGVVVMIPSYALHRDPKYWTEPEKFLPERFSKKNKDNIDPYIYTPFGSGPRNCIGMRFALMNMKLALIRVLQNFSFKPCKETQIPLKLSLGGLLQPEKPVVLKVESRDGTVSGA
Chain of Voltage-gated inwardly rectifying potassium channel KCNH2 (Q12809 whole entry): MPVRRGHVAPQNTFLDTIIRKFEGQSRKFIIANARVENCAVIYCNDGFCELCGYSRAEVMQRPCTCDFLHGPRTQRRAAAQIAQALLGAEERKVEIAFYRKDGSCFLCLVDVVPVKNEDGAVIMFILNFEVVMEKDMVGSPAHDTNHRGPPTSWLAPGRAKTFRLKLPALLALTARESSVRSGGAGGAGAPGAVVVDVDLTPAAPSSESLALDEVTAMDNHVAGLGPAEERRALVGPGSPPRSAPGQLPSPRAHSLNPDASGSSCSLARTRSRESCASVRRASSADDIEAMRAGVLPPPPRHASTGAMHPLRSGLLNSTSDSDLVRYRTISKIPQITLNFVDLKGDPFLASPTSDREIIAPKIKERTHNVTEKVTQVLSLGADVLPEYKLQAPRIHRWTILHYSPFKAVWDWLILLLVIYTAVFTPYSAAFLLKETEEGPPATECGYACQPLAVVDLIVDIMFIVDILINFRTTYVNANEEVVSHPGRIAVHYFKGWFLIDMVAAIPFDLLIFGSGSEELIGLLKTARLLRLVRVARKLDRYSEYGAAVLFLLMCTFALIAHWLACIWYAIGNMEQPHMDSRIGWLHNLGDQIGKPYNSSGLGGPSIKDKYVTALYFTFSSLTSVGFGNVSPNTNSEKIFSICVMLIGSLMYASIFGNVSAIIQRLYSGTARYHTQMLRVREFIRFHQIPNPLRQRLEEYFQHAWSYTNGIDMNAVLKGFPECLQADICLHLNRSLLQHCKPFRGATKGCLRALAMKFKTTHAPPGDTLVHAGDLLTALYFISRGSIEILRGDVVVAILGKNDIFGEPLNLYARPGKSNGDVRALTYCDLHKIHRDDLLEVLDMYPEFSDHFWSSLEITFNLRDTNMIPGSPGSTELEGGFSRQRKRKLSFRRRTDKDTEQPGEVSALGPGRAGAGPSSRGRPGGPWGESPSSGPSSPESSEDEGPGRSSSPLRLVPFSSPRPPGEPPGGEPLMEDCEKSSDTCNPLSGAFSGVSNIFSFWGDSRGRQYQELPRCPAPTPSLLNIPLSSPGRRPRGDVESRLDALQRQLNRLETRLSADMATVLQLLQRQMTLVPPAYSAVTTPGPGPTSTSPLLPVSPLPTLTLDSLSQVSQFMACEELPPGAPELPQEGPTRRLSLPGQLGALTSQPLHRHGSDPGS
T2 sequence (P23443 whole entry): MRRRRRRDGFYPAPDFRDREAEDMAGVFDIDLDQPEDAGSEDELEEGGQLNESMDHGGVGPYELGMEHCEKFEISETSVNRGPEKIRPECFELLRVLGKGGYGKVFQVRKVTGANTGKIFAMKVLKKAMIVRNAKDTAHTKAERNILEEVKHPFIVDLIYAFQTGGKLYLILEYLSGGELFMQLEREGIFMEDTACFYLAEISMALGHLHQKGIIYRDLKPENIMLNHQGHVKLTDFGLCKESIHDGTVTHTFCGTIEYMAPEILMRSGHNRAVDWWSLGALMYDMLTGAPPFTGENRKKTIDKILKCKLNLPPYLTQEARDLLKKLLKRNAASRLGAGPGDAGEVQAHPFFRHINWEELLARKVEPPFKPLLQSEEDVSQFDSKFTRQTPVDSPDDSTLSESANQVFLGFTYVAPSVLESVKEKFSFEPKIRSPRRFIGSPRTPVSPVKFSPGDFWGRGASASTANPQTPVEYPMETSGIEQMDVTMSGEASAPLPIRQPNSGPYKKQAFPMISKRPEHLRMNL
Chain of CYP2D6 (P10635 whole entry): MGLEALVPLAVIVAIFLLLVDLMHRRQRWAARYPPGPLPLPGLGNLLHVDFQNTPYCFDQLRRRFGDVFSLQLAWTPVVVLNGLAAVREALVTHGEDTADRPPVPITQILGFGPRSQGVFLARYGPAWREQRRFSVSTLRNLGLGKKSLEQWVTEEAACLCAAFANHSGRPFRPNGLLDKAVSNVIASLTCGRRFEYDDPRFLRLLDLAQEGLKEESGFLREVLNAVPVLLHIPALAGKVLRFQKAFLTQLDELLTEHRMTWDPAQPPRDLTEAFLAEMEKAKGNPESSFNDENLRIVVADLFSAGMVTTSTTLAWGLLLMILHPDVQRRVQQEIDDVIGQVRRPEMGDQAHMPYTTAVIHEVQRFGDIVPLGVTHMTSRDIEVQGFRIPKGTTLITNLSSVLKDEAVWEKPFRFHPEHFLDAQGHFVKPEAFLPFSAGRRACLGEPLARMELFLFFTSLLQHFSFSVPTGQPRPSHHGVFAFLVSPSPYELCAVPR
Chain of CYP2C9 (P11712 whole entry): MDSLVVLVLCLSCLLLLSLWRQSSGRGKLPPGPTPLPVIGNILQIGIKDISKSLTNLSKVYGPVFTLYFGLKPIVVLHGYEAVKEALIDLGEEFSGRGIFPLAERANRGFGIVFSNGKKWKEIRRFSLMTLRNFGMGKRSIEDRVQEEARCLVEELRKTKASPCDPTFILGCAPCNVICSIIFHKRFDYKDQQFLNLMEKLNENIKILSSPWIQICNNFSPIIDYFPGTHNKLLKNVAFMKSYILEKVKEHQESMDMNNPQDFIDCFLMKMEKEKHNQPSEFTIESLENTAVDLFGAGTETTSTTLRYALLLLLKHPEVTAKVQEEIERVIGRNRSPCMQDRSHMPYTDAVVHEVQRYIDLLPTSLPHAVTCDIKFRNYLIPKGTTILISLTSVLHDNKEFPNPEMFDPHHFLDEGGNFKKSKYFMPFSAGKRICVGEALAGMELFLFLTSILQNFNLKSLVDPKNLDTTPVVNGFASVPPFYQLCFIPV

- inhibition at 3 µM [1]: 45%
- half-life at 1 µM [2]: 6.12 h
- half-life at 1 µM [3]: > 2 h
- inhibition at 3 µM [4]: 14%
- inhibition at 3 µM [5]: 0%
- solubility kinetic [6]: 10 µg/mL (≈ 24.1 µM)
- inhibition at 3 µM [8]: 2%
- IC50 [9]: 7 nM
Structure (SMILES): COCCNC(=O)c1cc(C(C)(C)C)sc1NC(=O)Nc1ccc2[nH]ncc2c1
- inhibition (INH) [7]: 0%

- inhibition at 3 µM [1]: 36%
- half-life at 1 µM [3]: 0.917 h
- inhibition at 3 µM [4]: 52%
- inhibition at 3 µM [5]: 20%
- solubility kinetic [6]: 7 µg/mL (≈ 22.3 µM)
- inhibition at 3 µM [8]: 4%
- IC50 [9]: 19 nM
Structure (SMILES): CC(C)(C)c1ccc(NC(=O)Nc2ccc3[nH]ncc3c2)s1
- inhibition (INH) [7]: 0%

- IC50 [9]: 9000 nM
Structure (SMILES): CC(C)(C)c1cc(C(=O)N2CCS(=O)(=O)CC2)c(NC(=O)Nc2ccc(Oc3cccnc3)cc2)s1

- inhibition at 3 µM [1]: 40%
- half-life at 1 µM [2]: 2.3 h
- IC50 [10]: 685 nM
- half-life at 1 µM [3]: > 2 h
- inhibition at 3 µM [4]: 11%
- inhibition at 3 µM [5]: 12%
- solubility kinetic [6]: 10 µg/mL (≈ 25.2 µM)
- inhibition at 3 µM [8]: 11%
- IC50 [9]: 10 nM
Structure (SMILES): CC(C)(C)c1cc(C(=O)NC2CC2)c(NC(=O)Nc2ccc3[nH]ncc3c2)s1
- inhibition (INH) [7]: 0%

- IC50 [9]: > 20000 nM
Structure (SMILES): CC(C)(C)c1cc(C(=O)N2CCS(=O)(=O)CC2)c(NC(=O)Nc2ccc(Oc3ccncc3)cc2)s1

- IC50 [9]: > 20000 nM
Structure (SMILES): COc1ccccc1Oc1ccc(NC(=O)Nc2sc(C(C)(C)C)cc2C(=O)N2CCS(=O)(=O)CC2)cc1

- inhibition at 3 µM [1]: 18%
- half-life at 1 µM [2]: 2.08 h
- IC50 [10]: 521 nM
- half-life at 1 µM [3]: 0.633 h
- inhibition at 3 µM [4]: 0%
- inhibition at 3 µM [5]: 7%
- solubility kinetic [6]: 171 µg/mL (≈ 399 µM)
- inhibition at 3 µM [8]: 0%
- IC50 [9]: 15 nM
Structure (SMILES): CN(C)CCNC(=O)c1cc(C(C)(C)C)sc1NC(=O)Nc1ccc2[nH]ncc2c1
- inhibition (INH) [7]: 28%

- IC50 [9]: 1900 nM
Structure (SMILES): CN(C)CCNC(=O)c1cc(-c2ccccc2)sc1NC(=O)Nc1ccc2[nH]ncc2c1

- IC50 [9]: 29 nM
Structure (SMILES): CC(C)c1cc(C(=O)NCCN(C)C)c(NC(=O)Nc2ccc3[nH]ncc3c2)s1

- IC50 [9]: 223 nM
Structure (SMILES): Cc1cc(C(=O)NCCN(C)C)c(NC(=O)Nc2ccc3[nH]ncc3c2)s1

- IC50 [9]: > 20000 nM
Structure (SMILES): CC(C)(C)c1cc(C(=O)N2CCS(=O)(=O)CC2)c(NC(=O)Nc2ccc(Oc3ccccc3F)cc2)s1

- IC50 [9]: 379 nM
Structure (SMILES): C[C@H](O)c1cc(C(=O)NCCN(C)C)c(NC(=O)Nc2ccc3[nH]ncc3c2)s1

- IC50 [9]: 4000 nM
Structure (SMILES): Cc1c(O)cccc1NC(=O)Nc1sc(C(C)(C)C)cc1C(=O)N1CCS(=O)(=O)CC1

- IC50 [9]: 70 nM
Structure (SMILES): CN(C)CCNC(=O)c1cc(C2CC2)sc1NC(=O)Nc1ccc2[nH]ncc2c1

- IC50 [9]: 201 nM
Structure (SMILES): CC(C)(C)c1cc(C(=O)NCc2ccccc2)c(NC(=O)Nc2ccc3[nH]ncc3c2)s1

- IC50 [9]: 191 nM
Structure (SMILES): CC(C)(C)c1cc(C(=O)NCc2ccccc2F)c(NC(=O)Nc2ccc3[nH]ncc3c2)s1

- IC50 [9]: 34 nM
Structure (SMILES): CC(C)(C)c1cc(C(=O)N2CCS(=O)(=O)CC2)c(NC(=O)Nc2ccc3[nH]ncc3c2)s1

- IC50 [9]: > 20000 nM
Structure (SMILES): CC(C)(C)c1cc(C(=O)N2CCS(=O)(=O)CC2)c(NC(=O)Nc2ccc3oc4cccnc4c3c2)s1

- IC50 [9]: 62 nM
Structure (SMILES): CCc1cc(C(=O)NCCN(C)C)c(NC(=O)Nc2ccc3[nH]ncc3c2)s1

- IC50 [9]: 196 nM
Structure (SMILES): C[C@@H](O)c1cc(C(=O)NCCN(C)C)c(NC(=O)Nc2ccc3[nH]ncc3c2)s1

- inhibition at 3 µM [1]: 52%
- half-life at 1 µM [2]: 4.38 h
- half-life at 1 µM [3]: > 2 h
- inhibition at 3 µM [4]: 30%
- inhibition at 3 µM [5]: 9%
- solubility kinetic [6]: 41 µg/mL (≈ 102 µM)
- inhibition at 3 µM [8]: 0%
- IC50 [9]: 19 nM
Structure (SMILES): CC(C)(C)c1cc(C(=O)NCCO)c(NC(=O)Nc2ccc3[nH]ncc3c2)s1
- inhibition (INH) [7]: 0%

- IC50 [9]: > 20000 nM
Structure (SMILES): CC(C)(C)c1cc(C(=O)N2CCS(=O)(=O)CC2)c(NC(=O)Nc2ccc(Oc3ccccc3)cc2)s1

- IC50 [9]: 207 nM
Structure (SMILES): CC(C)(C)c1cc(C(=O)N2CCOCC2)c(NC(=O)Nc2ccc3[nH]ncc3c2)s1
